Results as given in ChEMBL document CHEMBL1212925, “Replacement of imidazolyl by pyridyl in biphenylmethylenes results in selective CYP17 and dual CYP17/CYP11B1 inhibitors for the treatment of prostate cancer” (J Med Chem, 2010).

Experiments:
[1] = target: T1, Steroid 17-alpha-hydroxylase/17,20 lyase (Homo sapiens, UniProt P05093); assay: Inhibition of human CYP17 expressed in Escherichia coli
T1 sequence (P05093 whole entry): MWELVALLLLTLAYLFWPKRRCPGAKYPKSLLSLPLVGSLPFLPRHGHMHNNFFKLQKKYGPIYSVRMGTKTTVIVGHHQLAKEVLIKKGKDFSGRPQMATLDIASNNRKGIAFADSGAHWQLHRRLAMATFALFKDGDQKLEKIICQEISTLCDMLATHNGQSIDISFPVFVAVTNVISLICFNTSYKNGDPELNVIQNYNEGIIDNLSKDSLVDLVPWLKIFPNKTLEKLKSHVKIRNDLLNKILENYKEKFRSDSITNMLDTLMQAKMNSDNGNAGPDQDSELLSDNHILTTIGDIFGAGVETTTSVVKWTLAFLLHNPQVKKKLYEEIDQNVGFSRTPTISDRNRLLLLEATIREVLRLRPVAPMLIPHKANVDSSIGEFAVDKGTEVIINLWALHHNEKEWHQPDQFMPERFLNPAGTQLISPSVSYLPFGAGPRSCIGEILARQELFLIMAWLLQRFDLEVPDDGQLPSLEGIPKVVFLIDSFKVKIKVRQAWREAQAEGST
Outline: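 Enzyme source: 50 000 sediment of homogenized E. coli co-expressing human CYP17 and NADPH-P450 reductase. Substrate and product separated by HPLC with UV detection.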

[2] = target: Cytochrome P450 3A4 (Homo sapiens, UniProt P08684); assay: Inhibition of recombinant CYP3A4 expressed in baculovirus-infected insect microsome; format: ADME
[3] = target: T2, Aromatase (Homo sapiens, UniProt P11511); assay: Inhibition of human placental CYP19
T2 sequence (P11511 whole entry): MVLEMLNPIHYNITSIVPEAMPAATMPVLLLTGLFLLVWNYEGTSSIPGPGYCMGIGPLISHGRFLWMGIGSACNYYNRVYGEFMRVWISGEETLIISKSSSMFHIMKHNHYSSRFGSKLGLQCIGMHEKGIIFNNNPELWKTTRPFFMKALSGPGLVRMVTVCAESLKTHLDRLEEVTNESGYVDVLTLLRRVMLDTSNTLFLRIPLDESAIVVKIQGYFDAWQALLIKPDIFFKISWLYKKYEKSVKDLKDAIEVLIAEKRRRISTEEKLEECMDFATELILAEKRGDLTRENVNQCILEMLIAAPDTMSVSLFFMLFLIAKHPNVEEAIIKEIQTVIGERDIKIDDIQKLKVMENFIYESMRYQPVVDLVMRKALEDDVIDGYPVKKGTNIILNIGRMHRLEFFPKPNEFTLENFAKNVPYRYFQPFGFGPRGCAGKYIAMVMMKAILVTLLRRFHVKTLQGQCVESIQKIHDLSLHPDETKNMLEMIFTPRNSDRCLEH
Outline: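 Human placental microsomes with [1β-3H]androstenedione substrate at 500 nM, run in vitro. IC50 values are means of at least three tests; SD within 5%.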

[4] = target: T3, Cytochrome P450 11B1, mitochondrial (Homo sapiens, UniProt P15538); assay: Inhibition of human CYP11B1 expressed in hamster fibroblast
T3 sequence (P15538 whole entry): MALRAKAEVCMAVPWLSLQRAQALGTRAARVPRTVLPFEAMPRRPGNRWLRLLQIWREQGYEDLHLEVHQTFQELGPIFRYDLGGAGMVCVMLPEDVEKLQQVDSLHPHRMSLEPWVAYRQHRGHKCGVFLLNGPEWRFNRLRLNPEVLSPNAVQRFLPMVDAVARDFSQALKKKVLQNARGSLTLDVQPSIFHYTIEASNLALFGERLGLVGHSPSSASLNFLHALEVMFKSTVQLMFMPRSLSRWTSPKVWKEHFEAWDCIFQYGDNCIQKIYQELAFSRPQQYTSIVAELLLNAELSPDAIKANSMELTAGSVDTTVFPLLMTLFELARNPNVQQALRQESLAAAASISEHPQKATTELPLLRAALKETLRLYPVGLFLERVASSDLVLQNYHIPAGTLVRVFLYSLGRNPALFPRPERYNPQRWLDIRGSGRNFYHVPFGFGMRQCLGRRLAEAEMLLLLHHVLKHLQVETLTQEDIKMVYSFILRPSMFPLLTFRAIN
Outline: (§1)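 V79 MZh hamster fibroblasts expressing human CYP11B1 or CYP11B2 incubated with [14C]11-deoxycorticosterone substrate at 100 nM and inhibitor at varied concentrations. Product formation monitored by HPTLC with phosphoimager. IC50 from mean of at least three tests; SD within 5%.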

[5] = target: T4, Cytochrome P450 11B2, mitochondrial (Homo sapiens, UniProt P19099); assay: Inhibition of human CYP11B2 expressed in hamster fibroblast; outline: as §1
T4 sequence (P19099 whole entry): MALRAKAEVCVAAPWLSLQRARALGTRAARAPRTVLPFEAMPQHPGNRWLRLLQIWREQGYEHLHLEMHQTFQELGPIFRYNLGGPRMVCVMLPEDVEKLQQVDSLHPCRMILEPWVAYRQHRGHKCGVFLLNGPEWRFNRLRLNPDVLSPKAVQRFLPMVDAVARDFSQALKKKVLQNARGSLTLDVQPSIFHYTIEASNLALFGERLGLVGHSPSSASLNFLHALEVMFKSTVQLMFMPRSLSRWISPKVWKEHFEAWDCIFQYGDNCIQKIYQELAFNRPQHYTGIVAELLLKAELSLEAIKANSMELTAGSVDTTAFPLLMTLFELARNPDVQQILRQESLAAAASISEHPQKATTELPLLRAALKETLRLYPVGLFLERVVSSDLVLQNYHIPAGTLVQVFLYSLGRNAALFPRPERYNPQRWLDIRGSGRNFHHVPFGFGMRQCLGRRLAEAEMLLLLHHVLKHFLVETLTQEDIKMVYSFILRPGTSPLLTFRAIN

Sequence of Cytochrome P450 3A4 (P08684 whole entry): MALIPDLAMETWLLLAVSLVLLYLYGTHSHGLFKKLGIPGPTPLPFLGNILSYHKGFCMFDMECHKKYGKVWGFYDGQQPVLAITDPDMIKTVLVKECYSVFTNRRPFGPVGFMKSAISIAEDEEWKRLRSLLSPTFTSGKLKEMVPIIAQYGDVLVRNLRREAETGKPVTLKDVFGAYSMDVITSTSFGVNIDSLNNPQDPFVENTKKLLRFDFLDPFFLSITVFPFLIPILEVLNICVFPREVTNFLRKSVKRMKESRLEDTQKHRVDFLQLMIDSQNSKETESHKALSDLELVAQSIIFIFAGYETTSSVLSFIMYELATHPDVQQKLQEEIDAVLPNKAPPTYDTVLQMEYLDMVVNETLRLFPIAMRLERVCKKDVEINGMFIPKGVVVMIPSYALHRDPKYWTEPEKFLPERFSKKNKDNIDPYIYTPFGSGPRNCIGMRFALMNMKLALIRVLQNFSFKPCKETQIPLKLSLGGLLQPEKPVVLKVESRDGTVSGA

IC50 [1] | IC50 [2] | IC50 [3] | IC50 [4] | IC50 [5] | Structure (SMILES)
> 10000 nM | – | – | – | – | CC(C)(C)OC(=O)Nc1ccc(-c2ccc(Cc3ccncc3)cc2)cc1NC(=O)OC(C)(C)C
> 5000 nM | – | – | – | – | CCC(c1ccc(-c2ccc(OC)cc2)cc1)c1cccnc1 (centres undefined)
2000 nM | – | – | – | – | COc1ccc2cc(-c3ccc(Cc4ccncc4)cc3)ccc2c1
248 nM | 3210 nM | 3070 nM | 251 nM | 341 nM | Oc1ccc(-c2ccc(Cc3ccncc3)cc2)cc1
> 10000 nM | – | – | – | – | COc1ccc(-c2ccc(Cc3ccncc3)cc2)cc1NC(=O)OC(C)(C)C
– | – | 2690 nM | 850 nM | 210 nM | Oc1ccc(-c2ccc(Cc3ccncc3)cc2)cc1F
1370 nM | – | – | – | – | CC(C)(C)OC(=O)Nc1ccc(-c2ccc(Cc3ccncc3)cc2)cc1
598 nM | – | – | 4740 nM | 273 nM | Fc1ccc(-c2ccc(Cc3ccncc3)cc2)cc1F
1610 nM | – | – | – | – | CCC(c1ccncc1)c1ccc(-c2ccc(OC)cc2)cc1 (centres undefined)
> 10000 nM | – | – | – | – | CC(C)(C)OC(=O)Nc1ccc(-c2ccc(Cc3ccncc3)cc2)cc1F
647 nM | – | – | 415 nM | 331 nM | c1cc(Cc2ccc(-c3ccsc3)cc2)ccn1
– | – | > 25000 nM | 902 nM | 367 nM | Nc1ccc(-c2ccc(Cc3ccncc3)cc2)cc1N
> 5000 nM | – | – | – | – | CCC(c1ccc(-c2ccc(OC)cc2)cc1)n1ccnc1 (centres undefined)
438 nM | 1140 nM | – | 627 nM | 1130 nM | Oc1ccc2cc(-c3ccc(Cc4ccncc4)cc3)ccc2c1
647 nM | – | – | 422 nM | 796 nM | c1csc(-c2ccc(Cc3ccncc3)cc2)c1
> 5000 nM | – | – | – | – | Oc1ccc(-c2ccc(C(O)n3ccnc3)cc2)cc1 (centres undefined)
4040 nM | – | – | – | – | Oc1ccc(-c2ccc(Cc3cccnc3)cc2)cc1
3340 nM | – | – | – | – | COc1ccc(-c2ccc(Cc3ccncc3)cc2)cc1F
> 10000 nM | – | – | – | – | CC(C)(C(=O)c1cccnc1)c1cccnc1 [METYRAPONE]
1790 nM | – | – | – | – | NC(=O)c1ccc(-c2ccc(Cc3ccncc3)cc2)cc1
408 nM | 2450 nM | 24500 nM | 522 nM | 406 nM | Nc1ccc(-c2ccc(Cc3ccncc3)cc2)cc1
> 5000 nM | – | – | – | – | CC(=O)Nc1ccc(-c2ccc(Cc3ccncc3)cc2)cc1
760 nM | – | – | 469 nM | 231 nM | c1cc(Cc2ccc(-c3ccc4[nH]ccc4c3)cc2)ccn1
876 nM | – | – | 307 nM | 567 nM | CC(=O)Nc1cccc(-c2ccc(Cc3ccncc3)cc2)c1
